Laboratory results taken from ChEMBL document CHEMBL4145508 (Eur J Med Chem, 2018).
Calls of active or inactive are those of the source. The rule behind the calls is not given here.

Experiments:
Neuraminidase [1] = biological target: T1, Neuraminidase (Influenza A virus, UniProt B4URF0); design: species or system duck/Guangdong/674/2014(H5N6)
Neuraminidase [2] = biological target: T1, Neuraminidase; design: species or system chicken/china/1220/2012(H5N1)
Influenza A virus [3] = assay: Antiviral activity against influenza A virus chicken/china/1220/2012(H5N1) infected in chicken embryo fibroblasts assessed as effect on embryo survival at 0.0390625 mmol/L preincubated with virus for 1 hr followed by viral infection measured after […]; format: functional, organism-based
Influenza A virus [4] = assay: Antiviral activity against influenza A virus chicken/china/1220/2012(H5N1) infected in chicken embryo fibroblasts assessed as effect on embryo survival at 0.625 mmol/L preincubated with virus for 1 hr followed by viral infection measured after […]; format: functional, organism-based
Influenza A virus [5] = assay: Antiviral activity against influenza A virus duck/Guangdong/674/2014(H5N6) infected in chicken embryo fibroblasts assessed as effect on embryo survival at 0.625 mmol/L preincubated with virus for 1 hr followed by viral infection measured after […]; format: functional, organism-based
Influenza A virus [6] = assay: Antiviral activity against influenza A virus duck/Guangdong/674/2014(H5N6) infected in chicken embryo fibroblasts assessed as effect on embryo survival at 10 mmol/L preincubated with virus for 1 hr followed by viral infection measured after […]; format: functional, organism-based
Influenza A virus [7] = assay: Antiviral activity against influenza A virus chicken/china/1220/2012(H5N1) infected in chicken embryo fibroblasts assessed as reduction in viral cytopathic effect preincubated with virus for 1 hr followed by viral infection measured after 2 days by CCK-8 assay; format: functional, organism-based
Influenza A virus [8] = assay: Antiviral activity against influenza A virus chicken/china/1220/2012(H5N1) infected in chicken embryo fibroblasts assessed as effect on embryo survival at 10 mmol/L preincubated with virus for 1 hr followed by viral infection measured after […]; format: functional, organism-based
Influenza A virus [9] = assay: Antiviral activity against influenza A virus chicken/china/1220/2012(H5N1) infected in chicken embryo fibroblasts assessed as effect on embryo survival at 2.5 mmol/L preincubated with virus for 1 hr followed by viral infection measured after […]; format: functional, organism-based
Influenza A virus [10] = assay: Antiviral activity against influenza A virus duck/Guangdong/674/2014(H5N6) infected in chicken embryo fibroblasts assessed as reduction in viral cytopathic effect preincubated with virus for 1 hr followed by viral infection measured after 2 days by CCK-8 assay; format: functional, organism-based
Influenza A virus [11] = assay: Antiviral activity against influenza A virus duck/Guangdong/674/2014(H5N6) infected in chicken embryo fibroblasts assessed as effect on embryo survival at 2.5 mmol/L preincubated with virus for 1 hr followed by viral infection measured after […]; format: functional, organism-based
Influenza A virus [12] = assay: Antiviral activity against influenza A virus duck/Guangdong/674/2014(H5N6) infected in chicken embryo fibroblasts assessed as effect on embryo survival at 0.0390625 mmol/L preincubated with virus for 1 hr followed by viral infection measured after […]; format: functional, organism-based
Influenza A virus [13] = assay: Antiviral activity against influenza A virus chicken/china/1220/2012(H5N1) infected in chicken embryo fibroblasts assessed as effect on embryo survival at 0.15625 mmol/L preincubated with virus for 1 hr followed by viral infection measured after […]; format: functional, organism-based
[14] = Cytotoxicity against chicken embryo fibroblasts assessed as reduction in cell viability after 2 days by CCK-8 assay; format: cell-based, Gallus gallus, Fibroblast
Outline: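 Chicken embryo fibroblasts grown 24 h at 37 °C, then exposed without virus to compounds dissolved in water and serially diluted 3-fold in DMEM. Incubation was at 37 °C under 5% CO₂, with viability read by CCK-8 at 2 days. CC₅₀, the concentration giving a 50% drop in viability, was fitted from the concentration curve.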

Influenza A virus [15] = assay: Antiviral activity against influenza A virus duck/Guangdong/674/2014(H5N6) infected in chicken embryo fibroblasts assessed as effect on embryo survival at 0.15625 mmol/L preincubated with virus for 1 hr followed by viral infection measured after […]; format: functional, organism-based

T1 sequence (B4URF0 whole entry): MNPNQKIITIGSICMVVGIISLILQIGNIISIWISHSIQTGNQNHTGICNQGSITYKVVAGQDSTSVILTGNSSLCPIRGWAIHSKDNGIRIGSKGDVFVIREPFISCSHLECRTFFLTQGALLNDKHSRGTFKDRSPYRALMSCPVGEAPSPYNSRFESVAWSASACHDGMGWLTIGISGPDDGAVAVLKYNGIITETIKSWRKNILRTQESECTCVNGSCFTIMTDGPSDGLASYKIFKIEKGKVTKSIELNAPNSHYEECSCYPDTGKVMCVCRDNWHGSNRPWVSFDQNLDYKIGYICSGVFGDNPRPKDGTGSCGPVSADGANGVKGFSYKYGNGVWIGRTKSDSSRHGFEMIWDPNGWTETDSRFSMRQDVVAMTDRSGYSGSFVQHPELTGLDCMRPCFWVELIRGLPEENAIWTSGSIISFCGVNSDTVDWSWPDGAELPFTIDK

With `CCC(CC)O[C@@H]1C=C(C(=O)NCc2ccc(-c3ccsc3)cc2)C[C@H](N)[C@H]1NC(C)=O` as the compound, how does the IC50 (Neuraminidase [1]) read?
The IC50 was over 40 µM.

What about the IC50 (Neuraminidase [2]) of the same compound?
Its IC50 is 29.8 µM.

Which IC50 (Neuraminidase [1]) does the source give for `CCC(CC)O[C@@H]1C=C(C(=O)NCc2ccc(-c3ccccc3)cc2)C[C@H](N)[C@H]1NC(C)=O` here?
Its IC50 is 0.99 µM.

What about the IC50 (Neuraminidase [2]) of the same compound?
The IC50 was 0.96 µM.

Which results are given for `CCC(CC)O[C@@H]1C=C(C(=O)NCCc2cccc(F)c2)C[C@H](N)[C@H]1NC(C)=O`?
IC50 (Neuraminidase [1]): 32.5 µM; IC50 (Neuraminidase [2]): 15.2 µM

With `CCC(CC)O[C@@H]1C=C(C(=O)N[C@H](C)C(=O)O)C[C@H](N)[C@H]1NC(C)=O` as the compound, how does the IC50 (Neuraminidase [1]) read?
The IC50 was 1.07 µM.

And the IC50 (Neuraminidase [2])?
The IC50 was 1.35 µM.

Which results are given for `CCC(CC)O[C@@H]1C=C(C(=O)N[C@H](C(=O)O)C(C)C)C[C@H](N)[C@H]1NC(C)=O` [listing 1 of 2 here]?
IC50 (Neuraminidase [1]): 0.304 µM; IC50 (Neuraminidase [2]): 0.342 µM

With `CCC(CC)O[C@@H]1C=C(C(=O)N[C@H](C(=O)O)C(C)C)C[C@H](N)[C@H]1NC(C)=O` [listing 2 of 2 here] as the compound, how does the IC50 (Neuraminidase [1]) read?
The IC50 was 0.248 µM.

What about the IC50 (Neuraminidase [2]) of the same compound?
The IC50 was 0.135 µM.

For `CCC(CC)O[C@@H]1C=C(C(=O)N[C@@H](C)C(=O)O)C[C@H](N)[C@H]1NC(C)=O`, which IC50 (Neuraminidase [1]) is on record?
The IC50 was 1.28 µM.

And the IC50 (Neuraminidase [2])?
The IC50 was 2.2 µM.

With `CCC(CC)O[C@@H]1C=C(C(=O)NCC(=O)O)C[C@H](N)[C@H]1NC(C)=O` as the compound, how does the IC50 (Neuraminidase [1]) read?
Its IC50 is 2.16 µM.

What about the IC50 (Neuraminidase [2]) of the same compound?
The IC50 was 2.53 µM.

With `CCC(CC)O[C@@H]1C=C(C(=O)N[C@@H](C(=O)O)C(C)C)C[C@H](N)[C@H]1NC(C)=O` as the compound, how does the Activity (Influenza A virus [3]) read?
The Activity was “inactive”.

What about the Activity (Influenza A virus [4]) of the same compound?
The Activity was “inactive”.

And the IC50 (Neuraminidase [1])?
Its IC50 is 0.0967 µM.

What about the Activity (Influenza A virus [5]) of the same compound?
Its Activity is “inactive”.

And the IC50 (Neuraminidase [2])?
Its IC50 is 0.0883 µM.

And the Activity (Influenza A virus [6])?
Its Activity is “Active”.

And the EC50 (Influenza A virus [7])?
Its EC50 is 4.26 µM.

And the Activity (Influenza A virus [8])?
Its Activity is “Active”.

What about the Activity (Influenza A virus [9]) of the same compound?
Its Activity is “inactive”.

What about the EC50 (Influenza A virus [10]) of the same compound?
The EC50 was 1.31 µM.

What about the Activity (Influenza A virus [11]) of the same compound?
The Activity was “inactive”.

And the Activity (Influenza A virus [12])?
Its Activity is “inactive”.

What about the Activity (Influenza A virus [13]) of the same compound?
The Activity was “inactive”.

What about the CC50 at 48 h [14] of the same compound?
Its CC50 at 48 h is over 1000 µM.

What about the Activity (Influenza A virus [15]) of the same compound?
Its Activity is “inactive”.

Which IC50 (Neuraminidase [1]) does the source give for `CCC(CC)O[C@@H]1C=C(C(=O)NCc2ccc(C(F)(F)F)cc2)C[C@H](N)[C@H]1NC(C)=O` here?
Its IC50 is 8.78 µM.

What about the IC50 (Neuraminidase [2]) of the same compound?
The IC50 was 10.9 µM.

Which Activity (Influenza A virus [3]) does the source give for `CCC(CC)O[C@@H]1C=C(C(=O)O)C[C@H](N)[C@H]1NC(C)=O` [OSELTAMIVIR CARBOXYLATE] here?
The Activity was “inactive”.

What about the Activity (Influenza A virus [5]) of the same compound?
Its Activity is “inactive”.

What about the Activity (Influenza A virus [6]) of the same compound?
The Activity was “inactive”.

And the EC50 (Influenza A virus [7])?
Its EC50 is 1.35 µM.

What about the EC50 (Influenza A virus [10]) of the same compound?
Its EC50 is 0.73 µM.

What about the Activity (Influenza A virus [11]) of the same compound?
Its Activity is “inactive”.

And the Activity (Influenza A virus [12])?
The Activity was “inactive”.

What about the Activity (Influenza A virus [13]) of the same compound?
The Activity was “inactive”.

And the CC50 at 48 h [14]?
The CC50 at 48 h was over 1000 µM.

What about the Activity (Influenza A virus [15]) of the same compound?
The Activity was “inactive”.

What does the source list for `CCC(CC)O[C@@H]1C=C(C(=O)NCc2ccccc2)C[C@H](N)[C@H]1NC(C)=O`?
IC50 (Neuraminidase [1]): 19.9 µM; IC50 (Neuraminidase [2]): 9.87 µM

Which IC50 (Neuraminidase [1]) does the source give for `CCC(CC)O[C@@H]1C=C(C(=O)NCCN2CCOCC2)C[C@H](N)[C@H]1NC(C)=O` here?
The IC50 was 12.1 µM.

What about the IC50 (Neuraminidase [2]) of the same compound?
The IC50 was 4.24 µM.

With `CCC(CC)O[C@@H]1C=C(C(=O)NCc2ccc(C)cc2)C[C@H](N)[C@H]1NC(C)=O` as the compound, how does the IC50 (Neuraminidase [1]) read?
Its IC50 is 11 µM.

What about the IC50 (Neuraminidase [2]) of the same compound?
Its IC50 is 2.91 µM.

With `CCC(CC)O[C@@H]1C=C(C(=O)NCc2ccc(Br)cc2)C[C@H](N)[C@H]1NC(C)=O` as the compound, how does the IC50 (Neuraminidase [1]) read?
Its IC50 is 6.01 µM.

What about the IC50 (Neuraminidase [2]) of the same compound?
The IC50 was 2.07 µM.

What does the source list for `CCC(CC)O[C@@H]1C=C(C(=O)NCc2cccc(F)c2)C[C@H](N)[C@H]1NC(C)=O`?
IC50 (Neuraminidase [1]): 11.4 µM; IC50 (Neuraminidase [2]): 5.09 µM

For `CCC(CC)O[C@@H]1C=C(C(=O)NCc2cccc(Cl)c2)C[C@H](N)[C@H]1NC(C)=O`, which IC50 (Neuraminidase [1]) is on record?
Its IC50 is 7.86 µM.

And the IC50 (Neuraminidase [2])?
The IC50 was 3.02 µM.

What does the source list for `C=CCNC(=O)C1=C[C@@H](OC(CC)CC)[C@H](NC(C)=O)[C@@H](N)C1`?
IC50 (Neuraminidase [1]): 0.41 µM; IC50 (Neuraminidase [2]): 5.03 µM

With `CCC(CC)O[C@@H]1C=C(C(=O)NCc2ccc(F)cc2)C[C@H](N)[C@H]1NC(C)=O` as the compound, how does the IC50 (Neuraminidase [1]) read?
Its IC50 is 2.78 µM.

What about the IC50 (Neuraminidase [2]) of the same compound?
Its IC50 is 0.94 µM.

With `CCC(CC)O[C@@H]1C=C(C(=O)NCc2cc(F)cc(F)c2)C[C@H](N)[C@H]1NC(C)=O` as the compound, how does the IC50 (Neuraminidase [1]) read?
Its IC50 is 10.4 µM.

And the IC50 (Neuraminidase [2])?
The IC50 was 2.22 µM.

With `CCC(CC)O[C@@H]1C=C(C(=O)Nc2ccc(N3CCOCC3=O)cc2)C[C@H](N)[C@H]1NC(C)=O` as the compound, how does the IC50 (Neuraminidase [1]) read?
The IC50 was 2.27 µM.

And the IC50 (Neuraminidase [2])?
The IC50 was 1.46 µM.

Which results are given for `CCC(CC)O[C@@H]1C=C(C(=O)NCCc2ccccc2F)C[C@H](N)[C@H]1NC(C)=O`?
IC50 (Neuraminidase [1]): 5.12 µM; IC50 (Neuraminidase [2]): 3.17 µM

For `CCC(CC)O[C@@H]1C=C(C(=O)Nc2ccc(F)cc2)C[C@H](N)[C@H]1NC(C)=O`, which IC50 (Neuraminidase [1]) is on record?
Its IC50 is 16.3 µM.

What about the IC50 (Neuraminidase [2]) of the same compound?
Its IC50 is 11.7 µM.

What does the source list for `CCC(CC)O[C@@H]1C=C(C(=O)NCc2ccc(F)cc2Cl)C[C@H](N)[C@H]1NC(C)=O`?
IC50 (Neuraminidase [1]): 19.4 µM; IC50 (Neuraminidase [2]): 3.91 µM

Which IC50 (Neuraminidase [1]) does the source give for `CCC(CC)O[C@@H]1C=C(C(=O)N(C)CCc2cccc(F)c2)C[C@H](N)[C@H]1NC(C)=O` here?
Its IC50 is 2.51 µM.

What about the IC50 (Neuraminidase [2]) of the same compound?
The IC50 was 2.65 µM.

With `CCC(CC)O[C@@H]1C=C(C(=O)NCc2ccc(-c3cccs3)cc2)C[C@H](N)[C@H]1NC(C)=O` as the compound, how does the IC50 (Neuraminidase [1]) read?
Its IC50 is 10.9 µM.

And the IC50 (Neuraminidase [2])?
The IC50 was 7.75 µM.

Which IC50 (Neuraminidase [1]) does the source give for `CCC(CC)O[C@@H]1C=C(C(=O)NCc2ccccc2F)C[C@H](N)[C@H]1NC(C)=O` here?
Its IC50 is 14.7 µM.

What about the IC50 (Neuraminidase [2]) of the same compound?
The IC50 was 6.26 µM.

What does the source list for `CCC(CC)O[C@@H]1C=C(C(=O)NCc2ccc(OC)cc2)C[C@H](N)[C@H]1NC(C)=O`?
IC50 (Neuraminidase [1]): > 40 µM; IC50 (Neuraminidase [2]): > 40 µM
